ChEMBL document CHEMBL1137555, “Aminocyclohexylsulfonamides: discovery of metabolically stable alpha(1a/1d)-selective adrenergic receptor antagonists for the treatment of benign prostatic hyperplasia/lower urinary tract symptoms (BPH/LUTS)” (Bioorg Med Chem Lett, 2007)

Tests used:
[1] = Metabolic stability in human liver microsomes; format: ADME, Microsome
Method in brief: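 Human liver microsomal metabolism assay; read-out was half-life (T1/2, min).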

D(2) dopamine receptor = D(2) dopamine receptor (Homo sapiens, UniProt P14416); experiment: Binding affinity to human cloned dopamine D2 receptor
Chain of D(2) dopamine receptor (P14416 whole entry): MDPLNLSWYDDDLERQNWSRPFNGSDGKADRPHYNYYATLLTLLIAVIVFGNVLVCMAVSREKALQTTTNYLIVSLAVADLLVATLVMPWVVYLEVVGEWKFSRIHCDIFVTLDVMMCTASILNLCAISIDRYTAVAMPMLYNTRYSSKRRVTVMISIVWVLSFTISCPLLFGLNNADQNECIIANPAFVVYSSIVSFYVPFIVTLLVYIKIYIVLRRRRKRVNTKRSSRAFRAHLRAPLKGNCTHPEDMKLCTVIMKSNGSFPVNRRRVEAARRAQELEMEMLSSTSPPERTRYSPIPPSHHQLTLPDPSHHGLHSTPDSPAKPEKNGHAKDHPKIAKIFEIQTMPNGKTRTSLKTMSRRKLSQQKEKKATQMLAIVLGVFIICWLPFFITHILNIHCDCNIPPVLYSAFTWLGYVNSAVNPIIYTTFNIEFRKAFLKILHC

[2] = biological target: T1, Alpha-1B adrenergic receptor (Homo sapiens, UniProt P35368); experiment: Binding affinity to human cloned adrenergic alpha-1b receptor
T1 sequence (P35368 whole entry): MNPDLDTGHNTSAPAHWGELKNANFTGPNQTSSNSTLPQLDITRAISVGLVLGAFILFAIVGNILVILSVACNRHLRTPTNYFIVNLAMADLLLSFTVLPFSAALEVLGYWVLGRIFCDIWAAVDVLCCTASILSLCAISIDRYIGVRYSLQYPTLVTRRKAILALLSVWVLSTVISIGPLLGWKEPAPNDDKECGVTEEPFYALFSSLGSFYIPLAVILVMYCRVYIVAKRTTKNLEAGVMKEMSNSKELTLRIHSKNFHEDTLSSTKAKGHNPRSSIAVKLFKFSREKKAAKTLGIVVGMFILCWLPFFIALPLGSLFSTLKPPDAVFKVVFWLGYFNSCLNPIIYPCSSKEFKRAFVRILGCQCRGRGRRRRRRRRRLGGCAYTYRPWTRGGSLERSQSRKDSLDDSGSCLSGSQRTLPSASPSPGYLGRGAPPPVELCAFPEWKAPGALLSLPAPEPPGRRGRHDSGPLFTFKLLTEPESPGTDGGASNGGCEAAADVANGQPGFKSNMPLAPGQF

[3] = biological target: T2, Alpha-1D adrenergic receptor (Homo sapiens, UniProt P25100); experiment: Binding affinity to human cloned adrenergic alpha-1d receptor
T2 sequence (P25100 whole entry): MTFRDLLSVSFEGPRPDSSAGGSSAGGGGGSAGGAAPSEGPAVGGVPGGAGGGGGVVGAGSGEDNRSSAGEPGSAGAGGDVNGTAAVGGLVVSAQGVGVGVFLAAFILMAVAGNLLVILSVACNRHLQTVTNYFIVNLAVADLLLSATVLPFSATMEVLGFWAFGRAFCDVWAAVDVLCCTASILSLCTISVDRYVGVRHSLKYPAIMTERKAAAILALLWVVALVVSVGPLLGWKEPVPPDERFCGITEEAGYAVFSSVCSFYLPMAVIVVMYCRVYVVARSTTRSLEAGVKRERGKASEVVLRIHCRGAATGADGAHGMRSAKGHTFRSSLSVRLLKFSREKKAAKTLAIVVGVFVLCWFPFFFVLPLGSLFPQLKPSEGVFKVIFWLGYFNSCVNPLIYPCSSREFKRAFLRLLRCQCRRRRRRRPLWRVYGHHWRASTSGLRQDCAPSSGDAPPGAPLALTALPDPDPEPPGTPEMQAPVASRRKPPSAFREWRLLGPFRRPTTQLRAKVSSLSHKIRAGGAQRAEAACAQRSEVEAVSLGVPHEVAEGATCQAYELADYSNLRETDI

[4] = biological target: T3, Alpha-1A adrenergic receptor (Homo sapiens, UniProt P35348); experiment: Binding affinity to human cloned adrenergic Alpha-1A receptor
T3 sequence (P35348 whole entry): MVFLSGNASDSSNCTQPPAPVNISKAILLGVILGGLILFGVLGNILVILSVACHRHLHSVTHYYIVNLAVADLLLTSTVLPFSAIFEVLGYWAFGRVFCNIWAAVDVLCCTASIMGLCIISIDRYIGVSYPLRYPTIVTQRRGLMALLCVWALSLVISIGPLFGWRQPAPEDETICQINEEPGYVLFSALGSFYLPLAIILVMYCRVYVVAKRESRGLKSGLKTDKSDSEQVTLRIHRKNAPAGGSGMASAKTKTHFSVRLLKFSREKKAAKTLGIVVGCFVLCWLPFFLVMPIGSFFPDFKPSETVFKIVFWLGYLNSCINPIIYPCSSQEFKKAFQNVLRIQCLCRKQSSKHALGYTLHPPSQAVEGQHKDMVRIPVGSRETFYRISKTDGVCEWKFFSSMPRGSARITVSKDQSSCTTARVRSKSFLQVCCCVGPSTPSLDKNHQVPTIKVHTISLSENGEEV

| Structure (SMILES) | half-life [1] | Ki (D(2) dopamine receptor) | Ki [2] | Ki [3] | Ki [4] |
| --- | --- | --- | --- | --- | --- |
| COc1ccc(S(=O)(=O)N[C@H]2CC[C@@H](N3CCC(c4ccccc4OCC(F)(F)F)CC3)CC2)cc1OC | 56 min |  |  |  |  |
| COc1ccc(S(=O)(=O)N[C@H]2CC[C@@H](N3CCC(c4ccccc4OC4CC4)CC3)CC2)cc1OC | 18 min |  |  |  |  |
| COc1ccc(F)cc1S(=O)(=O)N[C@H]1CC[C@@H](N2CCN(c3ccccc3OC(C)C)CC2)CC1 | < 2 min |  |  |  |  |
| COc1ccc(Cl)cc1S(=O)(=O)N[C@H]1CC[C@@H](N2CCN(c3ccccc3OC(C)C)CC2)CC1 | < 2 min |  |  |  |  |
| CC(C)Oc1ccccc1N1CCN([C@H]2CC[C@@H](NS(=O)(=O)c3ccc(S(C)(=O)=O)cc3)CC2)CC1 | 2.5 min |  |  |  |  |
| CCN([C@H]1CC[C@H](N2CCN(c3ccccc3OC(C)C)CC2)CC1)S(=O)(=O)c1ccc(OC)c(OC)c1 |  | 2.7 nM |  |  |  |
| COc1ccc(S(=O)(=O)N[C@H]2CC[C@H](N3CCN(c4ccccc4OCC(F)(F)F)CC3)CC2)cc1OC |  | 114 nM | 39 nM |  |  |
| COc1ccc(S(=O)(=O)N[C@H]2CC[C@@H](N3CCC(c4ccccc4OCC(F)F)CC3)CC2)cc1OC | 21 min | 228 nM | 278 nM | 8.6 nM |  |
| COc1ccc(S(=O)(=O)N[C@H]2CC[C@@H](N3CCC(c4ccccc4OC(C)C)CC3)CC2)cc1OC | 12 min | 165 nM | 151 nM | 1.7 nM | 1.8 nM |
| CC(C)Oc1ccccc1N1CCN([C@H]2CC[C@@H](NS(=O)(=O)c3ccc(Cl)cc3Cl)CC2)CC1 | 3.5 min |  |  |  |  |
| COc1ccc(S(=O)(=O)N[C@H]2CC[C@@H](N3CCN(c4ccccc4OC(C)C)CC3)CC2)cc1OC | 4.9 min | 136 nM | 106 nM | 0.68 nM |  |
| COc1ccc(C)cc1S(=O)(=O)N[C@H]1CC[C@@H](N2CCN(c3ccccc3OC(C)C)CC2)CC1 | < 2 min |  |  |  |  |
| CCN([C@H]1CC[C@@H](N2CCN(c3ccccc3OC(C)C)CC2)CC1)S(=O)(=O)c1ccc(OC)c(OC)c1 |  | 113 nM |  |  |  |
| COc1ccc(S(=O)(=O)N[C@H]2CC[C@@H](N3CCN(c4ccccc4OCC(F)(F)F)CC3)CC2)cc1OC | 35 min | 192 nM | 86 nM | 0.35 nM |  |
| COc1ccc(S(=O)(=O)N[C@H]2CC[C@@H](N3CCC(c4ccccc4OCCF)CC3)CC2)cc1OC | 20 min | 330 nM |  |  |  |
